Data reported in ChEMBL document CHEMBL1268950, “Fluorescent-tagged sp2-iminosugars with potent β-glucosidase inhibitory activity” (Bioorg Med Chem, 2010).
The source made the active and inactive calls. The rule behind the calls is not given here.

How the values were obtained:
Alpha-glucosidase MAL12 [1] = target: T1, Alpha-glucosidase MAL12 (Saccharomyces cerevisiae S288c, UniProt P53341); assay: Inhibition of yeast alpha-glucosidase at 2 mM after 10 to 30 mins
[2] = Inhibition of almond beta-glucosidase at pH 7.3 after 10 to 30 mins; set-up: species or system Prunus dulcis
[3] = Inhibition of jack beans alpha-mannosidase at 2 mM after 10 to 30 mins; set-up: species or system Canavalia ensiformis
[4] = Inhibition of Helix pomatia beta-mannosidase after 10 to 30 mins
Uncharacterized protein [5] = target: T2, Uncharacterized protein (Sus scrofa, UniProt I3LIR5); assay: Inhibition of pig kidney trehalase after 10 to 30 mins
T2 sequence (I3LIR5 whole entry): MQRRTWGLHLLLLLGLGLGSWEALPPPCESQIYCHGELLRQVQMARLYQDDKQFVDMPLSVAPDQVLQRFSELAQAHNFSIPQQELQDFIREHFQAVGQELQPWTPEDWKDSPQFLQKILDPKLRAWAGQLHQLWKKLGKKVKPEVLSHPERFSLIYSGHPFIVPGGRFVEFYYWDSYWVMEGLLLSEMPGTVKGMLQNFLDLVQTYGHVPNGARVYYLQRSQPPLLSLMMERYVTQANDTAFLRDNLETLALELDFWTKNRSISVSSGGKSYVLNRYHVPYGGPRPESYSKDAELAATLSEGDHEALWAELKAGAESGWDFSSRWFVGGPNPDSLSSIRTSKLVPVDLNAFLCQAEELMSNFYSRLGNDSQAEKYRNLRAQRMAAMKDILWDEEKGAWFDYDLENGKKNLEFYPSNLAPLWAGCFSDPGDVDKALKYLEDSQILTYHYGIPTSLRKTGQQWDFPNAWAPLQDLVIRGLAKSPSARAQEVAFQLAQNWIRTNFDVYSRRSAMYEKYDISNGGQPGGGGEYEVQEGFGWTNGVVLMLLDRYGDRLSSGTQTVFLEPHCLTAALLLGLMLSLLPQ

[6] = Inhibition of Penicillium decumbens naringinase after 10 to 30 mins
[7] = target: Alpha-galactosidase (Coffea arabica) (UniProt Q42656); assay: Inhibition of green coffee bean alpha-galactosidase at 2 mM after 10 to 30 mins
Alpha-galactosidase (Coffea arabica), sequence (Q42656 16-378 limits assumed): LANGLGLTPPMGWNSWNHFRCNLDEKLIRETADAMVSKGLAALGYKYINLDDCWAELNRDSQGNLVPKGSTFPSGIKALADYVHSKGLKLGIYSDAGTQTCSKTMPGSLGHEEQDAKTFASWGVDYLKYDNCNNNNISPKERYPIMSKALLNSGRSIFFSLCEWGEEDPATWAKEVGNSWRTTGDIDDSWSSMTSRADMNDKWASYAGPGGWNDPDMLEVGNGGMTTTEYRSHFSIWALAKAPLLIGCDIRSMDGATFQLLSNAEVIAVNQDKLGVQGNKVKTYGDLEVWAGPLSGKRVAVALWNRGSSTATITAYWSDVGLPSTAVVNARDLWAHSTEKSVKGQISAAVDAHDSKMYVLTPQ

[8] = target: Oligo-1,6-glucosidase IMA1 (Saccharomyces cerevisiae S288c) (UniProt P53051); assay: Inhibition of yeast isomaltase at 2 mM after 10 to 30 mins
Oligo-1,6-glucosidase IMA1 (Saccharomyces cerevisiae S288c), sequence (P53051 whole entry): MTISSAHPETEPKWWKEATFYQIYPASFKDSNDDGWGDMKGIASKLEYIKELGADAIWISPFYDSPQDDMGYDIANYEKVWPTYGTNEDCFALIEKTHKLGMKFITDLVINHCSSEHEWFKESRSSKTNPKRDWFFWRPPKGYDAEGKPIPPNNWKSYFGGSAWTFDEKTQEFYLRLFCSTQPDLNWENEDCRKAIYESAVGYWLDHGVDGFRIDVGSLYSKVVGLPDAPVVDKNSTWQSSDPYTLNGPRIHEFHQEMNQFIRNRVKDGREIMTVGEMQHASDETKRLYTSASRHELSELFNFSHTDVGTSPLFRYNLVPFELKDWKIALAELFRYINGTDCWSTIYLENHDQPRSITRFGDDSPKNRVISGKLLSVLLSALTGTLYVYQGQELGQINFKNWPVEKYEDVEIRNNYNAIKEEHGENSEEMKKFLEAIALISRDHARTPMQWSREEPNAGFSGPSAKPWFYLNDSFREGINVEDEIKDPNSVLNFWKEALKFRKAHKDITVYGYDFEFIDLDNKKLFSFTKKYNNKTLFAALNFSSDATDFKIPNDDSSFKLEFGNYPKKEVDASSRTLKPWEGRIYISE

Alpha-glucosidase MAL12 [9] = target: T1, Alpha-glucosidase MAL12; assay: Inhibition of yeast alpha-glucosidase after 10 to 30 mins
[10] = Inhibition of jack beans alpha-mannosidase after 10 to 30 mins; set-up: species or system Canavalia ensiformis
[11] = Inhibition of Aspergillus niger amyloglucosidase after 10 to 30 mins
Glucosylceramidase = target: T3, Glucosylceramidase (Bos taurus, UniProt Q2KHZ8); assay: Inhibition of bovine liver beta-glucosidase at 2 mM after 10 to 30 mins
T3 sequence (Q2KHZ8 whole entry): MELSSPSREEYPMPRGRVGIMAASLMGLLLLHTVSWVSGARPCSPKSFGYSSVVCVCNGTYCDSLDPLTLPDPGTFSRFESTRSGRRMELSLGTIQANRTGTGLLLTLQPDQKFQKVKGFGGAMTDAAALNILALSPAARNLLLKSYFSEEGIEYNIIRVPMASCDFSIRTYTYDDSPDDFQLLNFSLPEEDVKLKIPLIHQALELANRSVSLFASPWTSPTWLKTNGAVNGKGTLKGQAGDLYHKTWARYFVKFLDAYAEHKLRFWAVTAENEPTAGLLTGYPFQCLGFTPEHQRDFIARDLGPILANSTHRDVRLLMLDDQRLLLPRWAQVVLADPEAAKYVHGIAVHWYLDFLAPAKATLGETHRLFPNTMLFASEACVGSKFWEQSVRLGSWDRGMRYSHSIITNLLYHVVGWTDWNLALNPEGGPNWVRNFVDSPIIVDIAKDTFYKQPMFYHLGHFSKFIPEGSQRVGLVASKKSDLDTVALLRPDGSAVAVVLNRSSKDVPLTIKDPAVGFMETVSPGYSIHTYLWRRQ

[12] = Inhibition of Helix pomatia beta-mannosidase at 2 mM after 10 to 30 mins
[13] = Inhibition of Aspergillus niger amyloglucosidase at 2 mM after 10 to 30 mins
[14] = Binding affinity to almond beta-glucosidase by FRET assay; set-up: species or system Prunus dulcis
In short: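 Direct titration: almond β-glucosidase 1.25 µM in 0.05 M potassium phosphate pH 7.3, 37 °C. Inhibitor stock (50 µM, made in the enzyme solution) added portion-wise to ~6 µM. Excitation 280 nm. Tryptophan emission read at 339 nm and dansyl emission at 515 nm at 10–15 ratios. Kd from least-squares fit to a 1:1 model. Reverse titration (enzyme into 1.0 µM inhibitor, 515 nm) gave confirmation.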

Uncharacterized protein [15] = target: T2, Uncharacterized protein; assay: Inhibition of pig kidney trehalase at 2 mM after 10 to 30 mins

T1 sequence (P53341 whole entry): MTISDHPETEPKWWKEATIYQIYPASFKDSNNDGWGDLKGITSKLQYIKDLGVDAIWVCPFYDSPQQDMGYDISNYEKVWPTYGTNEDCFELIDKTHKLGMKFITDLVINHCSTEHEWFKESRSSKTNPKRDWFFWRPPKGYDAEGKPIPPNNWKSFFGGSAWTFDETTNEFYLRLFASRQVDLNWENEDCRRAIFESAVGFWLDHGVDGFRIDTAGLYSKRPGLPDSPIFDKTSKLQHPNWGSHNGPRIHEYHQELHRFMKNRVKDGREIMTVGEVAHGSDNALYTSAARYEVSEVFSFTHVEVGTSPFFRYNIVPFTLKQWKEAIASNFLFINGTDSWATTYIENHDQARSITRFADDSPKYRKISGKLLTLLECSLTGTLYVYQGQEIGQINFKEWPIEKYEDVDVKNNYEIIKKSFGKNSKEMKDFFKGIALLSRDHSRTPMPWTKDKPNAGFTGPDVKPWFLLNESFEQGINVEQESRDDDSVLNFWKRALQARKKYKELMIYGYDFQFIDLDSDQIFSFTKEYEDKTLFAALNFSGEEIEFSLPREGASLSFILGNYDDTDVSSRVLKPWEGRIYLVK

Structure (SMILES)	Ki (Alpha-glucosidase MAL12 [1])	Ki [2]	Ki [3]	Ki [4]	Ki (Uncharacterized protein [5])	Ki [6]	inhibition [7]	inhibition [8]	Ki (Alpha-glucosidase MAL12 [9])	Ki [10]	Ki ([4]; read-out: Ki)	Ki [11]	Ki (Glucosylceramidase)	Ki [12]	Ki [13]	Kd [14]	Ki (Uncharacterized protein [15])
CCCCCCCC/N=C1\SC[C@@H]2[C@@H](O)[C@H](O)[C@@H](O)[C@@H](O)N12	Not Active	0.76 µM	Not Active	Not Active	13.4 µM	0.23 µM	inactive	inactive									
CCN(CC)c1ccc2cc(C(=O)NCCCC/N=C3\SC[C@@H]4[C@@H](O)[C@H](O)[C@@H](O)[C@@H](O)N34)c(=O)oc2c1		0.45 µM			28.2 µM	0.072 µM	inactive	inactive	313 µM	199 µM	11 µM	167 µM					
Cl.NCCCC/N=C1\SC[C@@H]2[C@@H](O)[C@H](O)[C@@H](O)[C@@H](O)N12	Not Active	12.8 µM	Not Active		116 µM	1.8 µM	inactive	inactive					Not Active	Not Active	Not Active		
CN(C)c1cccc2c(S(=O)(=O)NCCCC/N=C3\SC[C@@H]4[C@@H](O)[C@H](O)[C@@H](O)[C@@H](O)N34)cccc12		0.36 µM	Not Active		293 µM	0.21 µM	inactive	inactive	246 µM		387 µM				Not Active	0.2 µM	
CN(C)c1ccc(-c2cnc(-c3ccc(S(=O)(=O)NCCCC/N=C4\SC[C@@H]5[C@@H](O)[C@H](O)[C@@H](O)[C@@H](O)N45)cc3)o2)cc1		0.55 µM				1.2 µM	inactive	inactive	714 µM	235 µM	522 µM				Not Active		Not Active
